ChEMBL document CHEMBL1681746, “N-benzylimidazole carboxamides as potent, orally active stearoylCoA desaturase-1 inhibitors” (Bioorg Med Chem Lett, 2011)
Values belong to the compound of their own block, whether it stands above or below them.

Legend:
[1] = Clearance in rat; assay type: ADME, organism-based; details: in vivo
Acyl-CoA desaturase 1 [2] = target: T1, Acyl-CoA desaturase 1 (Rattus norvegicus, UniProt P07308); assay: Inhibition of rat liver SCD1 using [3H]-stearoylCoA
T1 sequence (P07308 whole entry): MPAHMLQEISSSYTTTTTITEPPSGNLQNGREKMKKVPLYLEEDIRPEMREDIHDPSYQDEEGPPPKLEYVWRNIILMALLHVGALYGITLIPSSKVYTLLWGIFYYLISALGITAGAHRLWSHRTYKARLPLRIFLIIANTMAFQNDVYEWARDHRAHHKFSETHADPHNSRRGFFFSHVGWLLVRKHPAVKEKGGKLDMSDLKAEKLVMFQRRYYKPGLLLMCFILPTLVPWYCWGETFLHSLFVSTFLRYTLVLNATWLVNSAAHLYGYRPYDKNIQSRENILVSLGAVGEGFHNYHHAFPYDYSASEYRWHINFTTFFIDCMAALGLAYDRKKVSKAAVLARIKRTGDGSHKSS

[3] = Volume of distribution at steady state in rat; assay type: ADME, organism-based; details: in vivo, read-out: Vdss
[4] = Intrinsic clearance in human liver microsomes assessed per mg of protein; assay type: ADME, Microsome
Stearoyl-CoA desaturase = target: T2, Stearoyl-CoA desaturase (Homo sapiens, UniProt O00767); assay: Inhibition of human SCD1
T2 sequence (O00767 whole entry): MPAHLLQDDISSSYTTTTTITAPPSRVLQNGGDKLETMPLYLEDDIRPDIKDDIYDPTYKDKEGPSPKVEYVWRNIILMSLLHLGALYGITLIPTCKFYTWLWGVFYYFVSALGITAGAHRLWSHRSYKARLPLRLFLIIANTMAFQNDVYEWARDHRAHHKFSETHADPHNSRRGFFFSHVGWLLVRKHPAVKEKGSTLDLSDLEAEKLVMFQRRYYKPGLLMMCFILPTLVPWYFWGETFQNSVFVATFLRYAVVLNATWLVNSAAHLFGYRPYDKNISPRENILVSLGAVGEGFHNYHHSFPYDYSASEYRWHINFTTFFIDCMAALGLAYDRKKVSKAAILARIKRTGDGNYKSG
Outline: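 Orthogonal assay using tritiated stearoylCoA substrate and human liver microsomes as enzyme source; IC₅₀ determined.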

Plasma [5] = assay: Drug level in Sprague-Dawley rat plasma at 1 mg/kg, po; assay type: ADME, organism-based; set-up: dose 1 mg/kg, route oral; details: in vivo
Outline: (§1)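 Sprague–Dawley rats, n = 8 per dose group, fasted 20 h, then LEFA diet 24 h. Next day given po doses of 1, 10 or 30 mg/kg in 0.5% methylcellulose. Total drug concentration measured in plasma sampled 3 h post dose.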

Rattus norvegicus [6] = assay: Reduction of desaturation index in low essential fatty acid diet model of Sprague-Dawley rat plasma at 10 mg/kg, po after 3 hrs; assay type: functional; set-up: scale not given: the % may be the effect or the level left
Outline: (§2)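 Sprague–Dawley rats, n = 8 per dose group, fasted 20 h, then fed low essential fatty acid (LEFA) diet for 24 h. Next day dosed po in 0.5% methylcellulose vehicle. Plasma taken 3 h post dose. Stearic and oleic acid extracted from plasma and quantitated by LC/MS. DI = total oleic:stearic acid ratio; % reduction relative to vehicle group.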

Plasma [7] = assay: Drug level in Sprague-Dawley rat plasma at 10 mg/kg, po; assay type: ADME, organism-based; set-up: dose 10 mg/kg, route oral; details: in vivo; outline: as §1
[8] = Intrinsic clearance in rat liver microsomes assessed per mg of protein; assay type: ADME, Microsome
Cytochrome P450 2C19 = Cytochrome P450 2C19 (Homo sapiens, UniProt P33261); assay: Inhibition of CYP2C19; assay type: ADME
Sequence of Cytochrome P450 2C19 (P33261 whole entry): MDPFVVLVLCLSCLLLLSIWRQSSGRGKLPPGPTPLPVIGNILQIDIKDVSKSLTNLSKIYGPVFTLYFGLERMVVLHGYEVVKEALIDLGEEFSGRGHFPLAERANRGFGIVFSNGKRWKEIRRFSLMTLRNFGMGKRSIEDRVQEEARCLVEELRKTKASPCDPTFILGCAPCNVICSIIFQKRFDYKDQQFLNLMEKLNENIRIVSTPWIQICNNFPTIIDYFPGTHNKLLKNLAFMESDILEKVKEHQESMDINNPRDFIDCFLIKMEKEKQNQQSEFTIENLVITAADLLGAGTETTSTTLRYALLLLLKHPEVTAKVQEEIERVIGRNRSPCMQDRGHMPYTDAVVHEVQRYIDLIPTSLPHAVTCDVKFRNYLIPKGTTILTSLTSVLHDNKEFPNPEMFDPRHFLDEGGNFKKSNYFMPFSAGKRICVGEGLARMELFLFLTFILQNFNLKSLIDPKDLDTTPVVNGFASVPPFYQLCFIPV

[9] = Half life in po dosed in rat; assay type: ADME, organism-based; details: in vivo
Rattus norvegicus [10] = assay: Reduction of desaturation index in low essential fatty acid diet model of Sprague-Dawley rat plasma at 1 mg/kg, po after 3 hrs; assay type: functional; set-up: scale not given: the % may be the effect or the level left; outline: as §2
[11] = Oral bioavailability in rat; assay type: ADME, organism-based; details: in vivo
Plasma [12] = assay: Drug level in Sprague-Dawley rat plasma at 30 mg/kg, po; assay type: ADME, organism-based; set-up: dose 30 mg/kg, route oral; details: in vivo; outline: as §1
Plasma [13] = assay: Free plasma concentration in Sprague-Dawley rat plasma at 30 mg/kg, po; assay type: ADME, organism-based; set-up: dose 30 mg/kg, route oral; details: in vivo
[14] = target: Voltage-gated inwardly rectifying potassium channel KCNH2 (Homo sapiens, UniProt Q12809); assay: Inhibition of human ERG by patch clamp assay
Sequence of Voltage-gated inwardly rectifying potassium channel KCNH2 (Q12809 whole entry): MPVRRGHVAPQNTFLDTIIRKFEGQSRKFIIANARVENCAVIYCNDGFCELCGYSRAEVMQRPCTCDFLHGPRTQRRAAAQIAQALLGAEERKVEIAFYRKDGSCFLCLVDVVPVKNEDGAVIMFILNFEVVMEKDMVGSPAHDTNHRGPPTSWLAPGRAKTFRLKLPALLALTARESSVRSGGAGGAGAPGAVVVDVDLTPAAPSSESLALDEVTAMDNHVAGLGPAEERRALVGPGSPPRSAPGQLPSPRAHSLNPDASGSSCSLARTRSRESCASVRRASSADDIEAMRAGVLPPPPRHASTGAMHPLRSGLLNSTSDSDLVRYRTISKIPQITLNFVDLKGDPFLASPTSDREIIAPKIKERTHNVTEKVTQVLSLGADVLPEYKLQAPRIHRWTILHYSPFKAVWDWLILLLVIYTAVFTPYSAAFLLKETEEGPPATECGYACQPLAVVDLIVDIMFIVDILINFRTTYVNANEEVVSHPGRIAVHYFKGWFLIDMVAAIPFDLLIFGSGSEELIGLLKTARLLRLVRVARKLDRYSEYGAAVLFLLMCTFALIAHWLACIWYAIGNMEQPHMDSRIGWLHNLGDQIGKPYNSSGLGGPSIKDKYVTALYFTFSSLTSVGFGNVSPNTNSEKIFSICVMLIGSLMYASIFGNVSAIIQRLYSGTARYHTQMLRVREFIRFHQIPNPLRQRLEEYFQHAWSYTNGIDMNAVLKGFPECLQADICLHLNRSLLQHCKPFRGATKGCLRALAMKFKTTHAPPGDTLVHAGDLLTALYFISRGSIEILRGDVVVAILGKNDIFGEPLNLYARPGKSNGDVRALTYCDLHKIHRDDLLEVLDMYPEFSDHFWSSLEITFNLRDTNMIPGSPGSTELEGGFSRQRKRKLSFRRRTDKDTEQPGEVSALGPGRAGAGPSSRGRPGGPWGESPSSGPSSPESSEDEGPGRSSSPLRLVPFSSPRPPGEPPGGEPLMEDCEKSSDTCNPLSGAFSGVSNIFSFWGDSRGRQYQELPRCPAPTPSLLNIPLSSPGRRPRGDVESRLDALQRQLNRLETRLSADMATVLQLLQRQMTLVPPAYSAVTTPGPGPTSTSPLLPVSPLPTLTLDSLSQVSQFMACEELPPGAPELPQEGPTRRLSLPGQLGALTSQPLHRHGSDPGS

Rattus norvegicus [15] = assay: Toxicity in low essential fatty acid diet model of Sprague-Dawley rat ocular tissue assessed as red eye formation at 1 to 30 mg/kg, po after 27 hrs; assay type: organism-based; set-up: dose 1-30 mg/kg, route oral; details: in vivo
Outline: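 LEFA-diet Sprague–Dawley rats (n = 8/group) dosed po in 0.5% methylcellulose with plasma sampled at 3 h. Animals then held for observation. Ocular tissues (red eyes) assessed at 27 h post-dose.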

Cytochrome P450 3A4 = Cytochrome P450 3A4 (Homo sapiens, UniProt P08684); assay: Inhibition of CYP3A4; assay type: ADME
Sequence of Cytochrome P450 3A4 (P08684 whole entry): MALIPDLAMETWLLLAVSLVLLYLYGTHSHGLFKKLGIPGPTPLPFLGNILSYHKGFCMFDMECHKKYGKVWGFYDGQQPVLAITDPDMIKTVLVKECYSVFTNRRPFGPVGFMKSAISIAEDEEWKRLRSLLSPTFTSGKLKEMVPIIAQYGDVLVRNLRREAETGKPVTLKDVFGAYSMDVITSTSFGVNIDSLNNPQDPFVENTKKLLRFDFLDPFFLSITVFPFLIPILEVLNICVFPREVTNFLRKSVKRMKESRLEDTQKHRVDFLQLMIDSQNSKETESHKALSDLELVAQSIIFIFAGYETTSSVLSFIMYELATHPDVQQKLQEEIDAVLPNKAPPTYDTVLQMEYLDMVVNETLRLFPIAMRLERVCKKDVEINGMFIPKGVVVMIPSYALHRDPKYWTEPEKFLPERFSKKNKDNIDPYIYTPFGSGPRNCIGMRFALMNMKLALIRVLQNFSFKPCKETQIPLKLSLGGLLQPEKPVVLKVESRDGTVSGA

[16] = Genotoxicity in Salmonella Typhimurium by Ames test; assay type: toxicity; details: salmonella enterica subsp. enterica serovar typhimurium
Rattus norvegicus [17] = assay: Reduction of desaturation index in low essential fatty acid diet model of Sprague-Dawley rat plasma at 30 mg/kg, po after 3 hrs; assay type: functional; set-up: scale not given: the % may be the effect or the level left; outline: as §2
Rattus norvegicus [18] = assay: Reduction of desaturation index in po dosed low essential fatty acid diet model of Sprague-Dawley rat plasma after 3 hrs; assay type: functional, organism-based; outline: as §2
Plasma [19] = assay: Free plasma concentration in Sprague-Dawley rat plasma at 1 mg/kg, po; assay type: ADME, organism-based; set-up: dose 1 mg/kg, route oral; details: in vivo
Cytochrome P450 2D6 = Cytochrome P450 2D6 (Homo sapiens, UniProt P10635); assay: Inhibition of CYP2D6; assay type: ADME
Sequence of Cytochrome P450 2D6 (P10635 whole entry): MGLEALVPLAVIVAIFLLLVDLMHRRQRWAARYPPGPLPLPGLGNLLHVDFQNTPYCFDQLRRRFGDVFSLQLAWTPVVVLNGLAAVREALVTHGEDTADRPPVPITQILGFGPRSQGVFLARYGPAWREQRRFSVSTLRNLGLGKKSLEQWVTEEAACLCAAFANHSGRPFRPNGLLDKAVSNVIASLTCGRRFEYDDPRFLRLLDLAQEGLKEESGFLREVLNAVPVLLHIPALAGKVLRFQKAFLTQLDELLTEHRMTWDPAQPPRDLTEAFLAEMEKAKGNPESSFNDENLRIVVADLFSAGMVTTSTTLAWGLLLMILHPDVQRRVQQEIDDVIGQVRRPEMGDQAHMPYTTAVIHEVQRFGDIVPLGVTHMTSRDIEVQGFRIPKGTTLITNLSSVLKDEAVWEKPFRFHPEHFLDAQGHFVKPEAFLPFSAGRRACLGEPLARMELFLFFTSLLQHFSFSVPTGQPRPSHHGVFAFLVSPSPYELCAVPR

Plasma [20] = assay: Free plasma concentration in Sprague-Dawley rat plasma at 10 mg/kg, po; assay type: ADME, organism-based; set-up: dose 10 mg/kg, route oral; details: in vivo
Cytochrome P450 2C9 = Cytochrome P450 2C9 (Homo sapiens, UniProt P11712); assay: Inhibition of CYP2C9; assay type: ADME
Sequence of Cytochrome P450 2C9 (P11712 whole entry): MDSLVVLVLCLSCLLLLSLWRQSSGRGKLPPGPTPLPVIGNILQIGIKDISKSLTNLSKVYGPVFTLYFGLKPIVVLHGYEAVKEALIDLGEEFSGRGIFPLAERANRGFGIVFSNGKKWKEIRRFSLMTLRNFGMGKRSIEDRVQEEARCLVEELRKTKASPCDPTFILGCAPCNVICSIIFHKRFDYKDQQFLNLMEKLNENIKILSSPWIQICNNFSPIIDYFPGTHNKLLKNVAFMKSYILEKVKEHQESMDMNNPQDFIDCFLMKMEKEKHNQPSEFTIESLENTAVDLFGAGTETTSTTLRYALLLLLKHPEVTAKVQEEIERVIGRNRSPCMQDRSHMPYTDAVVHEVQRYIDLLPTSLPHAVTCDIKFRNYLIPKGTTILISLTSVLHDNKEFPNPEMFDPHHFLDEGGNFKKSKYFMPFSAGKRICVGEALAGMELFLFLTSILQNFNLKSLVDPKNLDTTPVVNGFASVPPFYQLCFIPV

Cytochrome P450 1A2 = target: T3, Cytochrome P450 1A2 (Homo sapiens, UniProt P05177); assay: Inhibition of CYP1A2; assay type: ADME
T3 sequence (P05177 whole entry): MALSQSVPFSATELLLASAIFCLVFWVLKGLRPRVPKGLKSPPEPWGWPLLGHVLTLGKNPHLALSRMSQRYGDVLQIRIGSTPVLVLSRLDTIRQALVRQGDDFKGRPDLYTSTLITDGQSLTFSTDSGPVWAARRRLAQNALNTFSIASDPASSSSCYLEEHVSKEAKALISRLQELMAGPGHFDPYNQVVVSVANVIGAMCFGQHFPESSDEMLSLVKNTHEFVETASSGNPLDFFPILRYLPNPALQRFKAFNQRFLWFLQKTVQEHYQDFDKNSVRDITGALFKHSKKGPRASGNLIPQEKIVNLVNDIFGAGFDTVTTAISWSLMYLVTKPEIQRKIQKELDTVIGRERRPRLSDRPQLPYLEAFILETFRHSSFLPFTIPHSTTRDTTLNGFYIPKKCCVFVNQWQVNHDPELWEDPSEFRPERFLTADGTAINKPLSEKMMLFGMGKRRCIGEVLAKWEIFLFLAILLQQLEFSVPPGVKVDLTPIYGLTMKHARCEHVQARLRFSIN

CYP2D6 = CYP2D6 (Homo sapiens, UniProt P10635); assay: Inhibition of CYP2D6 at 3 uM; assay type: ADME
Sequence of CYP2D6 (P10635 whole entry, canonical isoform): as the sequence (P10635 whole entry) above
Outline: (§3)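 Percent inhibition of each CYP isoform (1A2, 2C9, 2D6, 3A4) measured at […] test concentration.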

hERG = hERG (Homo sapiens, UniProt Q12809); assay: Displacement of [3H]-dofetilide from human ERG at 10 uM; details: probe [3H]-dofetilide
Sequence of hERG (Q12809 whole entry): as the sequence (Q12809 whole entry) above
Outline: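 Dofetilide binding assay; percent inhibition measured at […] test concentration.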

Acyl-CoA desaturase 1 [21] = target: T1, Acyl-CoA desaturase 1; assay: Inhibition of rat liver SCD1 assessed as formation of deuterated oleoylCoA by HTMS assay
Outline: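 Rat liver microsomes as enzyme source. RapidFire high-throughput mass spectrometry quantitates deuterated oleoylCoA formed from deuterated stearoylCoA substrate.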

[22] = Apparent permeability of the compound by PAMPA; assay type: ADME
CYP2C9 = CYP2C9 (Homo sapiens, UniProt P11712); assay: Inhibition of CYP2C9 at 3 uM; assay type: ADME; outline: as §3
Sequence of CYP2C9 (P11712 whole entry): as the sequence (P11712 whole entry) above

CYP3A4 = CYP3A4 (Homo sapiens, UniProt P08684); assay: Inhibition of CYP3A4 at 3 uM; assay type: ADME; outline: as §3
Sequence of CYP3A4 (P08684 whole entry): as the sequence (P08684 whole entry) above

CYP1A2 = target: T4, CYP1A2 (Homo sapiens, UniProt P05177); assay: Inhibition of CYP1A2 at 3 uM; assay type: ADME; outline: as §3
T4 sequence (P05177 whole entry): T3 sequence (P05177 whole entry)

SMILES: CC(=O)NCCNC(=O)c1cn(Cc2ccc(F)c(C(F)(F)F)c2)cn1
- IC50 (Acyl-CoA desaturase 1 [2]): 2750 nM

SMILES: Cn1ccc(NC(=O)c2ccn(Cc3cccc(C(F)(F)F)c3)n2)n1
- IC50 (Acyl-CoA desaturase 1 [2]): 2140 nM

SMILES: Cn1ccc(NC(=O)c2ncn(Cc3cccc(C(F)(F)F)c3)n2)n1
- IC50 (Acyl-CoA desaturase 1 [2]): 113 nM

SMILES: Cc1c(C(=O)N=C(N)N)ncn1Cc1ccc(Cl)cc1
- inhibition at 3 µM (CYP2D6): < 1%
- IC50 (Acyl-CoA desaturase 1 [2]): 94 nM
- inhibition at 10 µM (hERG): 64%
- microsomal CLint [8]: 74.1 µL/min/mg
- IC50 (Stearoyl-CoA desaturase): 217 nM
- microsomal CLint [4]: 15.5 µL/min/mg
- IC50 (Acyl-CoA desaturase 1 [21]): 68 nM
- Papp [22]: 2.6 ×10⁻⁶ cm/s
- inhibition at 3 µM (CYP2C9): < 1%
- inhibition at 3 µM (CYP3A4): < 1%
- inhibition at 3 µM (CYP1A2): < 1%

SMILES: Cn1ccc(NC(=O)c2cn(CC3(CC4CC4)CCC3)cn2)n1
- IC50 (Acyl-CoA desaturase 1 [2]): 101 nM

SMILES: Cn1ccc(NC(=O)c2cn(CCc3ccccc3Cl)cn2)n1
- IC50 (Acyl-CoA desaturase 1 [2]): 126 nM

The next compounds have a lower IC50 (Acyl-CoA desaturase 1 [2]) than those just listed; values first:

- clearance [1]: 641 mL/min/kg
- IC50 (Acyl-CoA desaturase 1 [2]): 33 nM
- Vd [3]: 10.2 L/kg
- microsomal CLint [4]: < 8 µL/min/mg
SMILES: Cn1ccc(NC(=O)c2cn(Cc3ccc(Cl)c(C(F)(F)F)c3)nn2)n1

- IC50 (Acyl-CoA desaturase 1 [2]): 32 nM
- IC50 (Stearoyl-CoA desaturase): 88 nM
SMILES: Cn1ccc(NC(=O)c2cn(Cc3cccc(OC(F)(F)F)c3)cn2)n1

- clearance [1]: 43 mL/min/kg
- Drug uptake (Plasma [5]): 56.8 ng/mL
- IC50 (Acyl-CoA desaturase 1 [2]): 11.8 nM
- Drug uptake (Plasma [7]): 1703 ng/mL
- microsomal CLint [8]: < 18 µL/min/mg
- IC50 (Cytochrome P450 2C19): > 30000 nM
- half-life [9]: 2.3 h
- bioavailability [11]: 52%
- Drug uptake (Plasma [12]): 6491 ng/mL
- Cp(f) (Plasma [13]): 2035 nM
- Vd [3]: 4.5 L/kg
- microsomal CLint [4]: < 8 µL/min/mg
- IC50 (Cytochrome P450 3A4): > 30000 nM
- Cp(f) (Plasma [19]): 17.6 nM
- IC50 (Cytochrome P450 2D6): > 30000 nM
- Cp(f) (Plasma [20]): 533.5 nM
- IC50 (Cytochrome P450 2C9): > 30000 nM
- IC50 (Cytochrome P450 1A2): > 30000 nM
SMILES: Cc1c(C(=O)Nc2ccn(C)n2)ncn1Cc1cccc(C(F)(F)F)c1
- Activity (Rattus norvegicus [6]): 85%
- Activity (Rattus norvegicus [10]): 55%
- IC50 [14]: 28900 nM
- Activity (Rattus norvegicus [15]): Toxic
- Activity [16]: Non-toxic
- Activity (Rattus norvegicus [17]): 84%
- Activity (Rattus norvegicus [18]): Dose-dependent effect

- IC50 (Acyl-CoA desaturase 1 [2]): 63 nM
SMILES: Cn1cnc(NC(=O)c2cn(Cc3ccc(Cl)c(C(F)(F)F)c3)cn2)n1

- clearance [1]: 463 mL/min/kg
- IC50 (Acyl-CoA desaturase 1 [2]): 11 nM
- Vd [3]: 8.1 L/kg
- microsomal CLint [4]: < 8 µL/min/mg
SMILES: Cn1ccc(NC(=O)c2cn(Cc3cccc(C(F)(F)F)c3)cn2)n1

- clearance [1]: 30 mL/min/kg
- IC50 (Acyl-CoA desaturase 1 [2]): 63 nM
- half-life [9]: 1.3 h
- bioavailability [11]: 66%
- Vd [3]: 0.7 L/kg
- microsomal CLint [4]: 25.9 µL/min/mg
SMILES: Cn1ccc(NC(=O)c2cnn(Cc3ccc(Cl)c(C(F)(F)F)c3)c2)n1

- IC50 (Acyl-CoA desaturase 1 [2]): 25 nM
SMILES: Cn1ncc(NC(=O)c2cn(Cc3cccc(C(F)(F)F)c3)cn2)n1

- IC50 (Acyl-CoA desaturase 1 [2]): 57 nM
SMILES: Cn1ccc(NC(=O)c2cn(Cc3cccc(Cl)c3)cn2)n1

- IC50 (Acyl-CoA desaturase 1 [2]): 16 nM
SMILES: Cn1ccc(NC(=O)c2cn(Cc3ccc(Cl)c(C(F)(F)F)c3)cn2)n1
